Source: ChEMBL document CHEMBL1156888, “The first low microM SecA inhibitors” (Bioorg Med Chem, 2010)
The source made the active and inactive calls. The rule behind the calls is not given here.

What was measured:
[1] = tested on: Escherichia coli; assay: Antimicrobial activity against wild type Escherichia coli MC4100 after 10 to 12 hrs; format: functional, organism-based
Method in brief: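 E. coli K-12 wild-type strain MC4100. Log-phase cells (OD600 ~0.5 to 1.0) diluted to OD600 0.05, compounds added from 100% DMSO stocks, final 5% DMSO. Cultured with shaking at 37 °C, 1050 rpm, for 10 to 12 h.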

[2] = tested on: Escherichia coli; assay: Inhibition of Escherichia coli SecA N-terminal fragment EcN68 assessed as phosphate release at 30 uM by Malachite green assay
Method in brief: (§1)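 ATPase of truncated E. coli SecA N68 (lacks C-terminal regulatory domain), 2.25 µg per reaction, with 2 mM ATP in 50 mM Tris-HCl pH 7.6, 20 mM KCl, 20 mM NH4Cl, 1 mM DTT, 2 mM Mg(OAc)2, 10% DMSO. Run at 40 °C for 20 min, stopped with malachite green then citric acid, 40 min at room temperature, A660 read. Activity remaining expressed as percent of compound-free control. At least triplicate, SEM.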

[3] = tested on: Escherichia coli; assay: Antimicrobial activity against permeability mutant Escherichia coli NR698 after 10 to 12 hrs; format: functional, organism-based
Method in brief: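 Outer-membrane-permeable MC4100 imp4213 mutant; log-phase cells (OD600 ~0.5–1.0) diluted to OD600 0.05, compounds added from 100% DMSO stocks, cultures with 5% DMSO final, shaken at 37 °C, 1050 rpm, 10–12 h.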

[4] = tested on: Escherichia coli; assay: Inhibition of Escherichia coli SecA N-terminal fragment EcN68 assessed as phosphate release at 5 uM by Malachite green assay; method in brief: as §1
[5] = tested on: Escherichia coli; assay: Inhibition of Escherichia coli SecA N-terminal fragment EcN68 assessed as phosphate release at 100 uM by Malachite green assay; method in brief: as §1
[6] = Inhibition of Escherichia coli full length SecA assessed as phosphate release by Malachite green assay
Method in brief: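 Full-length SecA (5 µg) in 50 µL with 2 mM ATP, 50 mM Tris-HCl pH 7.6, 20 mM KCl, 20 mM NH4Cl, 1 mM DTT, 2 mM Mg(OAc)2, 10% DMSO; 40 °C, 40 min. Stopped with malachite green then 34% citric acid; 40 min room temperature, A660. Activity as percent of no-compound controls; at least triplicate.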

[7] = Inhibition of Escherichia coli SecA N-terminal fragment EcN68 assessed as phosphate release by Malachite green assay
Method in brief: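 Truncated SecA lacking the C-terminal regulatory domain (2.25 µg) in 50 µL with 2 mM ATP, 50 mM Tris-HCl pH 7.6, 20 mM KCl, 20 mM NH4Cl, 1 mM DTT, 2 mM Mg(OAc)2, 10% DMSO; 40 °C, 20 min. Stopped with malachite green then 34% citric acid; 40 min room temperature, A660. Percent remaining ATPase versus no-compound controls; at least triplicate.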

**Q.** With `N#Cc1c(-c2ccc(-c3ccccc3)cc2)nc(SCc2ccccc2)[nH]c1=O` as the compound, how does the MIC [1] read?
**A.** inactive

**Q.** What about the inhibition [2] of the same compound?
**A.** Active

**Q.** What about the MIC [3] of the same compound?
**A.** Active

**Q.** Which results are given for `CC(C)c1ccc(C2=NC(SCc3ccc(CSc4nc(-c5ccc(C(C)C)cc5)c(C#N)c(=O)[nH]4)cc3)=NC(=O)C2C#N)cc1` (stereo not drawn)?
**A.** inhibition [4]: Active; inhibition [5]: Active; inhibition [2]: Active

**Q.** For `O=[N+]([O-])c1ccc2oc(SCc3ccc(CSc4nc5cc([N+](=O)[O-])ccc5o4)cc3)nc2c1`, which inhibition [5] is on record?
**A.** Active

**Q.** Which results are given for `COc1ccc(C2=NC(SCc3ccc(CSc4nc(-c5ccc(OC)cc5)c(C#N)c(=O)[nH]4)cc3)=NC(=O)C2C#N)cc1` (stereo not drawn)?
**A.** inhibition [5]: Active; inhibition [2]: Active

**Q.** With `CC(C)c1ccc(-c2nc(SCc3ccccc3)[nH]c(=O)c2C#N)cc1` as the compound, how does the inhibition [2] read?
**A.** Active

**Q.** Which inhibition [5] does the source give for `Cc1onc(-c2c(Cl)cccc2Cl)c1C(=O)N1CCCCC1` here?
**A.** inactive

**Q.** For `Cc1onc(-c2c(Cl)cccc2Cl)c1C(=O)Nc1ccccc1F`, which inhibition [5] is on record?
**A.** inactive

**Q.** Which inhibition [5] does the source give for `Cc1ccccc1NC(=O)c1c(-c2c(Cl)cccc2Cl)noc1C` here?
**A.** inactive

**Q.** And the IC50 [6]?
**A.** 60 µM

**Q.** Which MIC [1] does the source give for `N#Cc1c(-c2ccc(-c3ccccc3)cc2)nc(SCc2ccc(CSC3=NC(=O)C(C#N)C(c4ccc(-c5ccccc5)cc4)=N3)cc2)[nH]c1=O` (stereo not drawn) here?
**A.** inactive

**Q.** And the inhibition [4]?
**A.** Active

**Q.** What about the IC50 [7] of the same compound?
**A.** 2 µM

**Q.** What about the inhibition [5] of the same compound?
**A.** Active

**Q.** And the IC50 [6]?
**A.** 50 µM

**Q.** What about the inhibition [2] of the same compound?
**A.** Active

**Q.** For `Cc1onc(-c2c(Cl)cccc2Cl)c1C(=O)N1CCSCC1`, which inhibition [5] is on record?
**A.** inactive

**Q.** With `Cc1onc(-c2c(Cl)cccc2Cl)c1C(=O)NC1CCCCC1` as the compound, how does the inhibition [5] read?
**A.** inactive

**Q.** Which inhibition [5] does the source give for `Cc1onc(-c2c(Cl)cccc2Cl)c1C(=O)NC1CCC(C)CC1` (stereo not drawn) here?
**A.** inactive

**Q.** With `N#Cc1c(-c2ccccc2)nc(SCc2ccc(CSC3=NC(=O)C(C#N)C(c4ccccc4)=N3)cc2)[nH]c1=O` (stereo not drawn) as the compound, how does the inhibition [5] read?
**A.** Active

**Q.** And the inhibition [2]?
**A.** Active

**Q.** Which inhibition [5] does the source give for `Cc1onc(-c2c(Cl)cccc2Cl)c1C(=O)Nc1ccc(F)c(Cl)c1` here?
**A.** inactive

**Q.** Which inhibition [5] does the source give for `Cc1cc(NC(=O)c2c(-c3c(Cl)cccc3Cl)noc2C)ccc1Br` here?
**A.** inactive

**Q.** For `Cc1onc(-c2c(Cl)cccc2Cl)c1C(=O)NCc1cccc(Br)c1`, which inhibition [5] is on record?
**A.** inactive

**Q.** With `Cc1onc(-c2c(Cl)cccc2Cl)c1C(=O)N1CCOCC1` as the compound, how does the inhibition [5] read?
**A.** inactive

**Q.** Which inhibition [5] does the source give for `Cc1ccc(NC(=O)c2c(-c3c(Cl)cccc3Cl)noc2C)c(C)c1` here?
**A.** inactive

**Q.** For `Cc1onc(-c2c(Cl)cccc2Cl)c1C(=O)NCc1ccccc1Br`, which inhibition [5] is on record?
**A.** inactive

**Q.** For `N#Cc1c(-c2cccc3ccccc23)nc(SCc2ccc(CSC3=NC(=O)C(C#N)C(c4cccc5ccccc45)=N3)cc2)[nH]c1=O` (stereo not drawn), which inhibition [4] is on record?
**A.** Active

**Q.** What about the inhibition [5] of the same compound?
**A.** Active

**Q.** And the inhibition [2]?
**A.** Active

**Q.** For `Cc1onc(-c2c(F)cccc2Cl)c1C(=O)Nc1ccc(Sc2ccccc2)nc1Sc1ccccc1`, which inhibition [5] is on record?
**A.** Active

**Q.** Which inhibition [5] does the source give for `Cc1cccc(NC(=O)c2c(-c3c(Cl)cccc3Cl)noc2C)c1` here?
**A.** inactive

**Q.** With `Cc1onc(-c2c(Cl)cccc2Cl)c1C(=O)Nc1cccc(Cl)c1` as the compound, how does the inhibition [5] read?
**A.** inactive

**Q.** Which inhibition [2] does the source give for `N#Cc1c(-c2cccc3ccccc23)nc(SCc2ccccc2)[nH]c1=O` here?
**A.** Active

**Q.** Which inhibition [5] does the source give for `Clc1ccc2oc(SCc3ccc(CSc4nc5cc(Cl)ccc5o4)cc3)nc2c1` here?
**A.** Active

**Q.** Which inhibition [5] does the source give for `c1ccc2oc(SCc3ccc(CSc4nc5ccccc5o4)cc3)nc2c1` here?
**A.** Active

**Q.** With `O=[N+]([O-])c1cccc2oc(SCc3ccc(CSc4nc5c([N+](=O)[O-])cccc5o4)cc3)nc12` as the compound, how does the inhibition [5] read?
**A.** Active

**Q.** With `N#Cc1c(-c2ccc(Br)cc2)nc(SCc2ccccc2)[nH]c1=O` as the compound, how does the inhibition [2] read?
**A.** Active

**Q.** For `Cc1ccc(C2=NC(SCc3ccc(CSc4nc(-c5ccc(C)cc5)c(C#N)c(=O)[nH]4)cc3)=NC(=O)C2C#N)cc1` (stereo not drawn), which inhibition [4] is on record?
**A.** Active

**Q.** What about the inhibition [5] of the same compound?
**A.** Active

**Q.** And the inhibition [2]?
**A.** Active

**Q.** What does the source list for `N#Cc1c(-c2ccc(Br)cc2)nc(SCc2ccc(CSC3=NC(=O)C(C#N)C(c4ccc(Br)cc4)=N3)cc2)[nH]c1=O` (stereo not drawn)?
**A.** inhibition [4]: Active; IC50 [7]: 2 µM; inhibition [5]: Active; IC50 [6]: 20 µM; inhibition [2]: Active

**Q.** Which inhibition [2] does the source give for `CCc1ccc(-c2nc(SCc3ccccc3)[nH]c(=O)c2C#N)cc1` here?
**A.** Active

**Q.** For `Clc1ccc2nc(SCc3ccc(CSc4nc5ccc(Cl)cc5s4)cc3)sc2c1`, which inhibition [5] is on record?
**A.** Active

**Q.** Which inhibition [4] does the source give for `CCc1ccc(C2=NC(SCc3ccc(CSc4nc(-c5ccc(CC)cc5)c(C#N)c(=O)[nH]4)cc3)=NC(=O)C2C#N)cc1` (stereo not drawn) here?
**A.** Active

**Q.** What about the inhibition [5] of the same compound?
**A.** Active

**Q.** And the inhibition [2]?
**A.** Active

**Q.** For `Cc1ccc2oc(SCc3ccc(CSc4nc5cc(C)ccc5o4)cc3)nc2c1`, which inhibition [5] is on record?
**A.** Active

**Q.** What does the source list for `Cc1cccc(C2=NC(SCc3ccc(CSc4nc(-c5cccc(C)c5)c(C#N)c(=O)[nH]4)cc3)=NC(=O)C2C#N)c1` (stereo not drawn)?
**A.** inhibition [5]: Active; inhibition [2]: Active
